Measurements reported in ChEMBL document CHEMBL1140923, “Discovery of imidazo[1,2-b]thiazole derivatives as novel SIRT1 activators” (J Med Chem, 2009).

Assays:
[1] = target: T1, NAD-dependent protein deacetylase sirtuin-1 (Homo sapiens) (UniProt Q96EB6); test: Activation of human SIRT1 expressed in Escherichia coli BL21Start assessed as concentration required to increase 50% enzyme activity by mass spectrometry assay
T1 sequence (whole entry): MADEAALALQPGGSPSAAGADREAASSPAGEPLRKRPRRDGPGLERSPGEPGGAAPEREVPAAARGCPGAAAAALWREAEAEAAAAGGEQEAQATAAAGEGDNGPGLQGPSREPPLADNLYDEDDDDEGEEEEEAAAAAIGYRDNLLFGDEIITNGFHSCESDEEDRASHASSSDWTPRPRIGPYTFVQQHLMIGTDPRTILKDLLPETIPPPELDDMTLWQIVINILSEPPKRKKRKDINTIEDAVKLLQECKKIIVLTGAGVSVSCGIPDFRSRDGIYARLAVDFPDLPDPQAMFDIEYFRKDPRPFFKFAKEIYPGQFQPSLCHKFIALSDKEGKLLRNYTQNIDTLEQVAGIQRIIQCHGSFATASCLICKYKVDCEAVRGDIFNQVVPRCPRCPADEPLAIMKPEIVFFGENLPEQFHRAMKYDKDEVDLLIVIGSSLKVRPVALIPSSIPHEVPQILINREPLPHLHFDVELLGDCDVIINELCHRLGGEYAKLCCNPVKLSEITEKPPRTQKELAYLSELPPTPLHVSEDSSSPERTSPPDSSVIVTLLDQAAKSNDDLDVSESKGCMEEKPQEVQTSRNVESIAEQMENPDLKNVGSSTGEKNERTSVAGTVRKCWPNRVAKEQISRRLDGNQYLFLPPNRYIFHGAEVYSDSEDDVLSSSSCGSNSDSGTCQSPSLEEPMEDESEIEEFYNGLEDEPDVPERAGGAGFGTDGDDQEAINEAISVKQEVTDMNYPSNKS
Procedure, shortened: (§1)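 Truncated SIRT1 was expressed in E. coli BL21Start (DE3) and purified on Ni2+ chelate. Reaction: 10 nM enzyme, 0.5 µM biotinylated, fluorophore-tagged p53-derived 20-mer acetyl-lysine peptide and 120 µM NAD+, in 50 mM Tris-acetate pH 8 with NaCl, KCl, MgCl2, 5 mM DTT and 0.05% BSA; DMSO vehicle; 25 min at 25 °C. Stopped with formic acid/nicotinamide; acetylated versus deacetylated peptide read by mass spectrometry. EC1.5 is the concentration raising activity by 50%, the mean of three titration curves.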

[2] = target: T1, NAD-dependent protein deacetylase sirtuin-1 (Homo sapiens); test: Activation of human SIRT1 expressed in Escherichia coli BL21Start assessed as maximum activation of enzyme activity by mass spectrometry assay; procedure, shortened: as §1
[3] = Solubility in water; assay type: physicochemical
[4] = Solubility in buffer at pH 7.4 by HPLC method; assay type: physicochemical
Procedure, shortened: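 Kinetic solubility was measured in pH 7.4 buffer by HPLC.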

[5] = Metabolic stability in mouse microsomes assessed as half life; assay type: ADME, Microsome
[6] = Metabolic stability in human microsomes assessed as half life; assay type: ADME, Microsome
[7] = Oral bioavailability in C57BL/6 mouse at 100 mg/kg; assay type: ADME, organism-based; details: in vivo
Procedure, shortened: (§2)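 Male C57BL/6 mice (18-22 g; 3 per dose group per time point), given 100 mg/kg po as the hydrochloride salt in 2% HPMC + 0.2% DOSS, or 10 mg/kg iv by tail vein in 10% ethanol/40% polyethylene glycol/50% H2O. Plasma was taken at 5, 30, 120 and 360 min after dosing and drug levels were measured.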

[8] = Cmax in C57BL/6 mouse at 100 mg/kg, po or 10 mg/kg, iv; assay type: ADME, organism-based; details: in vivo; procedure, shortened: as §2
[9] = Terminal half life in C57BL/6 mouse at 100 mg/kg, po or 10 mg/kg, iv; assay type: ADME, organism-based; details: in vivo, read-out: beta t1/2 (converted); procedure, shortened: as §2
[10] = AUC in C57BL/6 mouse at 100 mg/kg, po or 10 mg/kg, iv; assay type: ADME, organism-based; details: plasma; procedure, shortened: as §2

Compound	Activity [1] [µM]	Activity [2] [%]	further results
O=C(Nc1ccccc1-c1cn2c(CN3CCNCC3)csc2n1)c1cccc(SC(F)F)c1	0.51	808	–
O=C(Nc1ccccc1-c1cn2c(CN3CCNCC3)csc2n1)c1ccccc1	25	322	–
O=C(Nc1ccccc1-c1cn2c(CN3CCNCC3)csc2n1)c1cccc(OC(F)(F)F)c1	0.9	665	–
O=C(Nc1ccccc1-c1cn2c(CN3CCNCC3)csc2n1)c1cnc2ccccc2c1	0.68	301	–
O=C(Nc1ccccc1-c1cn2c(CN3CCNCC3)csc2n1)c1cc2ccccc2s1	24	253	–
COc1cc(C(=O)Nc2ccccc2-c2cn3c(CN4CCNCC4)csc3n2)cc(OC)c1OC	1.8	271	solubility [3]: > 10000 µg/mL; solubility [4]: > 100 µM; half-life [5]: > 5 h; half-life [6]: 1.87 h; bioavailability [7]: 40%; Cmax [8]: 14 µM; half-life [9]: 6 h; AUC [10]: 45000 ng·h/mL
COc1cc(C(=O)Nc2ccccc2-c2cn3cc(CN4CCNCC4)sc3n2)cc(OC)c1OC	3.2	257	–
COc1cc(C(=O)Nc2ccccc2-c2cn3cc(CN(C)C)sc3n2)cc(OC)c1OC	4.8	295	–
O=C(Nc1ccccc1-c1cn2c(CN3CCNCC3)csc2n1)c1ccc2occc2c1	6.9	380	–
O=C(Nc1ccccc1-c1cn2c(CN3CCNCC3)csc2n1)c1cnccn1	1.7	270	–
COc1cc(C(=O)Nc2ccccc2-c2cn3ccsc3n2)cc(OC)c1OC	2.5	272	solubility [3]: < 100 µg/mL; half-life [5]: 0.0833 h; half-life [6]: 0.167 h
O=C(Nc1ccccc1-c1cn2c(CN3CCNCC3)csc2n1)c1ccc2c(c1)OCO2	4.9	332	–
COc1cc(F)cc(C(=O)Nc2ccccc2-c2cn3c(CN4CCNCC4)csc3n2)c1	2.1	662	–
COc1ccc(C(=O)Nc2ccccc2-c2cn3c(CN4CCNCC4)csc3n2)cc1F	6.2	619	–
O=C(Cc1ccccc1)Nc1ccccc1-c1cn2c(CN3CCNCC3)csc2n1	14	130	–
COc1cc(C(=O)Nc2cccc(-c3cn4ccsc4n3)c2)cc(OC)c1OC	7.5	380	–
O=C(Nc1ccccc1-c1cn2c(CN3CCNCC3)csc2n1)c1ccc2ccccc2n1	0.99	440	–
COc1cccc(C(=O)Nc2ccccc2-c2cn3c(CN4CCNCC4)csc3n2)c1	3.7	928	–
O=C(Nc1ccccc1-c1cn2c(CN3CCNCC3)csc2n1)c1cccc2cccnc12	45	208	–
COc1cc(C(=O)Nc2cccc(-c3nc4ncccc4o3)c2)cc(OC)c1OC	11	388	–
COc1cc(C(=O)Nc2ccccc2-c2cn3c(CN(C)C)csc3n2)cc(OC)c1OC	1.9	270	–
COc1ccc(C(=O)Nc2ccccc2-c2cn3c(CN4CCNCC4)csc3n2)c(OC)c1	31	197	–
Oc1ccc(/C=C/c2cc(O)cc(O)c2)cc1	48	250	–
O=C(Nc1ccccc1-c1cn2c(CN3CCNCC3)csc2n1)c1cc2ccccc2o1	0.61	381	–
COc1ccc(C(=O)Nc2ccccc2-c2cn3c(CN4CCNCC4)csc3n2)cc1OC	4.5	406	–
O=C(Nc1ccccc1-c1cn2c(CN3CCNCC3)csc2n1)C1CCCC1	130	383	–
